Test results as given in ChEMBL document CHEMBL4196177, “Synthesis, Evaluation, and Structure-Activity Relationship Study of Lanosterol Derivatives To Reverse Mutant-Crystallin-Induced Protein Aggregation” (J Med Chem, 2018).
Substitutions are numbered along the chain they refer to. pEC50: −log10 of the molar value. Calls of active or inactive are those of the source. The rule behind the calls is not given here.

Columns and labels:
[1] = tested on: T1, Alpha-crystallin A chain (Homo sapiens), P02489 [R116C]; experiment: Induction of redissolving of aggregated alpha-crystallin A R116C mutant (unknown origin) at 200 uM incubated for 24 hrs by ThT-fluorescence based assay
T1 sequence (whole entry): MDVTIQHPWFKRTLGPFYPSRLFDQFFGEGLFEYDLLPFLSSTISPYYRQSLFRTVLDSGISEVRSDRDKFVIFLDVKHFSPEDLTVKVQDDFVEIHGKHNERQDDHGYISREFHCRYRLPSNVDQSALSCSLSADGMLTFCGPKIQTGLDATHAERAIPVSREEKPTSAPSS
Procedure, shortened: (§1)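 Purified mutant crystallin proteins, pre-formed into amyloid-like fibrils, were treated with compounds delivered in liposomes, with a liposome-only vehicle control. Redissolution was read as thioflavin T (ThT) fluorescence, n = 3.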

[2] = tested on: T2, Alpha-crystallin A chain (Homo sapiens), P02489 [R116H]; experiment: Induction of redissolving of aggregated alpha-crystallin A R116H mutant (unknown origin) at 200 uM incubated for 24 hrs by ThT-fluorescence based assay; procedure, shortened: as §1
T2 sequence (whole entry): T1 sequence (whole entry) with C116H

[3] = tested on: T3, Alpha-crystallin B chain (Homo sapiens), P02511 [R120G]; experiment: Induction of redissolving of aggregated alpha-crystallin B R120G mutant (unknown origin) at 200 uM incubated for 24 hrs by ThT-fluorescence based assay; procedure, shortened: as §1
T3 sequence (whole entry): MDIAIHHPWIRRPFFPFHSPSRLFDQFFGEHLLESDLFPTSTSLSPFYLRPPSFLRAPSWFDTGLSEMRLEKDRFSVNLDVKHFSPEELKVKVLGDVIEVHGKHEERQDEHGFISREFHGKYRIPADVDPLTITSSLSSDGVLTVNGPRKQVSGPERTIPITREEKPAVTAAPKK

[4] = tested on: T4, Gamma-crystallin C (Homo sapiens), P07315 [G129C]; experiment: Induction of redissolving of aggregated gamma-crystallin C G129C mutant (unknown origin) at 200 uM incubated for 24 hrs by ThT-fluorescence based assay; procedure, shortened: as §1
T4 sequence (whole entry): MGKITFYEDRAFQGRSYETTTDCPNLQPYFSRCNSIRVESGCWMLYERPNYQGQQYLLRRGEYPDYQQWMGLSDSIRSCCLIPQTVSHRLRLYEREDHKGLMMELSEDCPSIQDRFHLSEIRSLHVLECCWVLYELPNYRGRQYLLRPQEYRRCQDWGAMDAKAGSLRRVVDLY

Alpha-crystallin A chain = Alpha-crystallin A chain (Homo sapiens, UniProt P02489, Y118D); experiment: Induction of redissolving of aggregated alpha-crystallin A Y118D mutant (unknown origin) incubated for 24 hrs by ThT-fluorescence based assay
Alpha-crystallin A chain, sequence (P02489 whole entry Y118D): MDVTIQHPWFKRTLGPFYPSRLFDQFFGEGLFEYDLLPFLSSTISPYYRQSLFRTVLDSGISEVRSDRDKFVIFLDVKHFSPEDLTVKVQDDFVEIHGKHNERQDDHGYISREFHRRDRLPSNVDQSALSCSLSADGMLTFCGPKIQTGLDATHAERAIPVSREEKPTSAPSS
Procedure, shortened: (§2)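 Dose–response EC50 for redissolving pre-formed amyloid-like fibrils of αA Y118D or αB R120G crystallin. Compounds were delivered in liposomes and the read-out was thioflavin T fluorescence.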

Alpha-crystallin B chain [5] = target: T5, Alpha-crystallin B chain (Homo sapiens, UniProt P02511, R120G); experiment: Induction of redissolving of aggregated alpha-crystallin B R120G mutant (unknown origin) incubated for 24 hrs by ThT-fluorescence based assay; procedure, shortened: as §2
[6] = tested on: T1, Alpha-crystallin A chain (Homo sapiens), P02489 [R116C]; experiment: Induction of redissolving of aggregated alpha-crystallin A R116C mutant (unknown origin) at 200 uM incubated for 24 hrs by transmission-electron-microscopy
Procedure, shortened: (§3)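 Pre-formed amyloid-like fibrils of mutant crystallin proteins were treated with compounds in liposomes or with a liposome vehicle. Fibrillar structures were then examined by negative-stain transmission electron microscopy.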

[7] = tested on: T2, Alpha-crystallin A chain (Homo sapiens), P02489 [R116H]; experiment: Induction of redissolving of aggregated alpha-crystallin A R116H mutant (unknown origin) at 200 uM incubated for 24 hrs by transmission-electron-microscopy; procedure, shortened: as §3
[8] = tested on: T6, Alpha-crystallin A chain (Homo sapiens), P02489 [Y118D]; experiment: Induction of redissolving of aggregated alpha-crystallin A Y118D mutant (unknown origin) at 200 uM incubated for 24 hrs by transmission-electron-microscopy; procedure, shortened: as §3
T6 sequence (whole entry): T1 sequence (whole entry) with C116R, Y118D

[9] = tested on: T3, Alpha-crystallin B chain (Homo sapiens), P02511 [R120G]; experiment: Induction of redissolving of aggregated alpha-crystallin B R120G mutant (unknown origin) at 200 uM incubated for 24 hrs by transmission-electron-microscopy; procedure, shortened: as §3
[10] = tested on: T7, Beta-crystallin B2 (Homo sapiens), P43320 [R188H]; experiment: Induction of redissolving of aggregated beta-crystallin B2 R188H mutant (unknown origin) at 200 uM incubated for 24 hrs by transmission-electron-microscopy; procedure, shortened: as §3
T7 sequence (whole entry): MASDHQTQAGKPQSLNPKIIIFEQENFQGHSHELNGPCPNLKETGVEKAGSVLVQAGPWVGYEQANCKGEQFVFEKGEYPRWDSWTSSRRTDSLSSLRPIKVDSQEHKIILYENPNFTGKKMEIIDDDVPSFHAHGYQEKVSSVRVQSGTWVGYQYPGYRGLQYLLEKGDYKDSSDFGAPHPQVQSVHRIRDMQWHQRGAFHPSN

Alpha-crystallin B chain [11] = target: T5, Alpha-crystallin B chain; experiment: Inhibition of alpha-crystallin B R120G mutant (unknown origin)-induced intracellular protein aggregation expressed in human HeLa cells or HLE-B3 cells incubated for 6 to 8 hrs by fluorescence microscopy relative to untreated control; assay type: cell-based

For `C[C@H](CCCC(C)(C)O)[C@H]1CC[C@@]2(C)C3=C(CC[C@]12C)[C@@]1(C)CC[C@H](O)C(C)(C)[C@@H]1CC3`, the Activity [1] was “Active”, the Activity [2] was “Active” and the Activity [3] was “Active”. The Activity [4] was “Active”, the pEC50 (Alpha-crystallin A chain) was 7.45 and the pEC50 (Alpha-crystallin B chain [5]) was 5.51. The Activity [6] was “Active”, the Activity [7] was “Active” and the Activity [8] was “Active”. The Activity [9] was “Active” and the Activity [10] was “Active”.
With `C[C@H](CCCC(C)(C)O)[C@H]1CC[C@@]2(C)[C@@]34CC[C@H]5C(C)(C)/C(=N/O)CC[C@]5(C)[C@]3(CC[C@]12C)O4` the EC50 (Alpha-crystallin B chain [11]) was “Not Active”, the Activity [1] was “inactive” and the Activity [2] was “inactive”. The Activity [3] was “inactive”, the Activity [4] was “inactive” and the Activity [6] was “inactive”. For the same compound, the Activity [7] was “inactive”, the Activity [8] was “inactive” and the Activity [9] was “inactive”. The Activity [10] was “inactive”.
